Reference: ChEMBL document CHEMBL3877332, “Synthesis, Biological Evaluation, and Autophagy Mechanism of 12N-Substituted Sophoridinamines as Novel Anticancer Agents” (ACS Med Chem Lett, 2017)
Active and inactive are the calls of the source. No cut-off for these calls is given here.

Experiments:
[1] = Antiproliferative activity against human HepG2 cells assessed as reduction in cell viability by MTT assay; assay type: functional, cell-based
HepG2 [2] = assay: Reduction in lysosomal acidification in human HepG2 cells at 50 uM after 6 hrs by DAPI/lyso tracker red-double staining based confocal microscopic analysis relative to control; assay type: functional, cell-based
Outline: (§1)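 HepG2 cells were incubated at 5 μM (test agent) or 50 μM (chloroquine) for 6 h, then stained with LysoTracker Red. Nuclei were stained with DAPI and cells imaged by confocal microscopy (×63). LysoTracker Red signal was quantified per cell against untreated control.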

[3] = Cytotoxicity against human HepG2 cells assessed as reduction in cell viability at 50 uM by MTT assay; assay type: functional
Outline: (§2)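 HepG2 cells were exposed to test agent at 5 μM or chloroquine at 50 μM for the indicated times. Viability was measured by MTT assay.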

[4] = Antiproliferative activity against human K562 cells assessed as reduction in cell viability by MTT assay; assay type: functional, cell-based
[5] = Antiproliferative activity against human HMLE cells assessed as reduction in cell viability by MTT assay; assay type: functional, cell-based
[6] = Tmax in Sprague-Dawley rat at 25 mg/kg, po measured up to 24 hrs; assay type: ADME, organism-based; conditions: in vivo
Outline: (§3)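 Adult male Sprague-Dawley rats were given a single oral dose of 25 mg/kg. Nine blood samples (0.3 mL) were taken over 24 h. n = 3.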

[7] = Cmax in Sprague-Dawley rat at 25 mg/kg, po measured up to 24 hrs; assay type: ADME, organism-based; design: dose 25 mg/kg, route oral; conditions: in vivo; outline: as §3
[8] = AUCt in Sprague-Dawley rat at 25 mg/kg, po measured up to 24 hrs; assay type: ADME, organism-based; design: time < 24 hr, dose 25 mg/kg, route oral; conditions: in vivo; outline: as §3
[9] = AUC (0 to infinity) in Sprague-Dawley rat at 25 mg/kg, po measured up to 24 hrs; assay type: ADME, organism-based; design: dose 25 mg/kg, route oral, time infinity; conditions: in vivo; outline: as §3
[10] = MRT in Sprague-Dawley rat at 25 mg/kg, po measured up to 24 hrs; assay type: ADME, organism-based; conditions: in vivo; outline: as §3
[11] = Half life in Sprague-Dawley rat at 25 mg/kg, po measured up to 24 hrs; assay type: ADME, organism-based; conditions: in vivo; outline: as §3
HepG2 [12] = assay: Induction of autophagosome accumulation in human HepG2 cells transfected with EGFP-LC3 assessed as punctate dot formation at 5 uM after 6 hrs by fluorescent microscopic analysis relative to control; assay type: functional, cell-based
Outline: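 HepG2 cells were transfected with an EGFP-LC3 plasmid, then exposed 24 h later to 5 μM or left untreated for 6 h. Cells were imaged by fluorescence microscopy, and EGFP-LC3 puncta per cell were counted in at least 100 cells per group.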

A549 [13] = assay: Induction of autophagosome accumulation in human A549 cells transfected with EGFP-LC3 assessed as punctate dot formation at 5 uM after 6 hrs by fluorescent microscopic analysis relative to control; assay type: functional, cell-based
HepG2 [14] = assay: Blockade of autophagic flux in human HepG2 cells assessed as increase in LC3-2 level at 5 uM after 8 hrs in presence of chloroquine by Western blot analysis; assay type: functional, cell-based
Outline: (§4)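 A549 and HepG2 cells were pretreated with chloroquine (10 μM) or rapamycin (200 nM) for 2 h. Compound was then added at 5 μM for 8 h. LC3 turnover (LC3-II) was detected by Western blot.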

A549 [15] = assay: Blockade of autophagic flux in human A549 cells assessed as increase in LC3-2 level at 5 uM after 8 hrs in presence of chloroquine by Western blot analysis; assay type: functional, cell-based; outline: as §4
HepG2 [16] = assay: Blockade of autophagic flux in human HepG2 cells transfected with mCherry-EGFP-LC3 assessed as punctate dot formation at 5 uM after 6 hrs by DAPI staining-based confocal microscopic analysis; assay type: functional, cell-based
Outline: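 HepG2 cells were transfected with an mCherry-EGFP-LC3 tandem plasmid and treated at 5 μM for 6 h (CQ 50 μM alongside). Imaging was by confocal microscopy with DAPI-stained nuclei. GFP/mCherry double-positive and mCherry single-positive puncta per cell were counted in ≥100 cells per count. Data are the mean of three independent experiments ± SD.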

HepG2 [17] = assay: Reduction in lysosomal acidification in human HepG2 cells at 5 uM after 6 hrs by DAPI/lyso tracker red-double staining based confocal microscopic analysis relative to control; assay type: functional, cell-based; outline: as §1
[18] = Cytotoxicity against human HepG2 cells assessed as reduction in cell viability at 5 uM by MTT assay; assay type: functional; outline: as §2
HepG2 [19] = assay: Blockade of autophagic flux in human HepG2 cells assessed as increase in LC3-2 level at 5 uM after 8 hrs in presence of rapamycin by Western blot analysis; assay type: functional, cell-based; outline: as §4
A549 [20] = assay: Blockade of autophagic flux in human A549 cells assessed as increase in LC3-2 level at 5 uM after 8 hrs in presence of rapamycin by Western blot analysis; assay type: functional, cell-based; outline: as §4

## COc1cc(NCCCC[C@@H]2[C@H]3CCCN4CCC[C@H](CN2Cc2ccc(Cl)cc2)[C@@H]34)cc(OC)c1OC
[1]
  IC50: 6.4 µM

## O=C(c1ccc(Cl)cc1)N1C[C@H]2CCCN3CCC[C@@H]([C@H]23)[C@H]1CCCCNCCc1cccc2c1OCO2
[1]
  IC50: > 20 µM

## O=C(c1ccc(Cl)cc1)N1C[C@H]2CCCN3CCC[C@@H]([C@H]23)[C@H]1CCCCNCc1cccc2c1OCO2
[1]
  IC50: 16.5 µM

## O=S(=O)(c1ccc(Cl)cc1)N1C[C@H]2CCCN3CCC[C@@H]([C@H]23)[C@H]1CCCCNCCc1cccc2c1OCO2
[1]
  IC50: 5.5 µM

## CCN(CC)CCCC(C)Nc1ccnc2cc(Cl)ccc12 (configuration not stated) [CHLOROQUINE]
HepG2 [2]
  Activity: Active
[3]
  Activity: 50%

## COc1cc(CNCCCC[C@@H]2[C@H]3CCCN4CCC[C@H](CN2Cc2ccc(Cl)cc2)[C@@H]34)cc(OC)c1OC
[1]
  IC50: 1.7 µM
[4]
  IC50: 1.03 µM
[5]
  IC50: 0.55 µM
[6]
  Tmax: 1.6 h
[7]
  Cmax: 4900 nM
[8]
  AUC(0-t) at 24 h: 10.8 µM·h
[9]
  AUC(0-inf): 13.3 µM·h
[10]
  MRT: 11.6 h
[11]
  half-life: 13 h
HepG2 [12]
  Activity: Active
A549 [13]
  Activity: Active
HepG2 [14]
  Activity: Active
A549 [15]
  Activity: Active
HepG2 [16]
  Activity: Active
HepG2 [17]
  Activity: Active
[18]
  Activity: 50%
HepG2 [19]
  Activity: Active
A549 [20]
  Activity: Active

## COc1cc(NCCCC[C@@H]2[C@H]3CCCN4CCC[C@H](CN2S(=O)(=O)c2ccc(Cl)cc2)[C@@H]34)cc(OC)c1OC
[1]
  IC50: 7.9 µM

## CC(C)(C)C(=O)N1C[C@H]2CCCN3CCC[C@@H]([C@H]23)[C@H]1CCCCO
[1]
  IC50: > 50 µM

## O=S(=O)(c1ccc(Cl)cc1)N1C[C@H]2CCCN3CCC[C@@H]([C@H]23)[C@H]1CCCCO
[1]
  IC50: 28.8 µM

## COC(=O)CCC[C@@H]1[C@H]2CCCN3CCC[C@H](CN1C(=O)c1ccc(Cl)cc1)[C@@H]23
[1]
  IC50: > 50 µM

## COC(=O)CCC[C@@H]1[C@H]2CCCN3CCC[C@H](CN1C(=O)C(C)(C)C)[C@@H]23
[1]
  IC50: > 50 µM

## CC[C@@]1(O)C(=O)OCc2c1cc1n(c2=O)Cc2cc3c(CN(C)C)c(O)ccc3nc2-1 [TOPOTECAN]
[4]
  IC50: 1.15 µM
[5]
  IC50: 0.75 µM

## Clc1ccc(CN2C[C@H]3CCCN4CCC[C@@H]([C@H]34)[C@H]2CCCCNCCc2cccc3c2OCO3)cc1
[1]
  IC50: 2.6 µM
[4]
  IC50: 1.09 µM
[5]
  IC50: 0.68 µM
[6]
  Tmax: 1.8 h
[7]
  Cmax: 2900 nM
[8]
  AUC(0-t) at 24 h: 6.1 µM·h
[9]
  AUC(0-inf): 11.7 µM·h
[10]
  MRT: 10.8 h
[11]
  half-life: 21.9 h

## COC(=O)CCC[C@@H]1[C@H]2CCCN3CCC[C@H](CN1C(=O)NCCCl)[C@@H]23
[1]
  IC50: > 50 µM

## Clc1ccc(CN2C[C@H]3CCCN4CCC[C@@H]([C@H]34)[C@H]2CCCCNCc2cccc3c2OCO3)cc1
[1]
  IC50: 2.6 µM
[4]
  IC50: 1.14 µM
[5]
  IC50: 0.64 µM
[6]
  Tmax: 1.2 h
[7]
  Cmax: 2700 nM
[8]
  AUC(0-t) at 24 h: 5.7 µM·h
[9]
  AUC(0-inf): 6.8 µM·h
[10]
  MRT: 9.1 h
[11]
  half-life: 11.2 h

## COC(=O)CCC[C@@H]1[C@H]2CCCN3CCC[C@H](CN1C(=O)N(CCCl)N=O)[C@@H]23
[1]
  IC50: 38.3 µM

## OCCCC[C@@H]1[C@H]2CCCN3CCC[C@H](CN1Cc1ccc(Cl)cc1)[C@@H]23
[1]
  IC50: 9.3 µM

## Clc1ccc(CN2C[C@H]3CCCN4CCC[C@@H]([C@H]34)[C@H]2CCCCNc2cccc3c2OCO3)cc1
[1]
  IC50: 10.6 µM

## O=C(c1ccc(Cl)cc1)N1C[C@H]2CCCN3CCC[C@@H]([C@H]23)[C@H]1CCCCO
[1]
  IC50: > 50 µM

## COC(=O)CCC[C@@H]1[C@H]2CCCN3CCC[C@H](CN1S(=O)(=O)c1ccc(Cl)cc1)[C@@H]23
[1]
  IC50: 15.8 µM

## COc1cc(CNCCCC[C@@H]2[C@H]3CCCN4CCC[C@H](CN2C(=O)c2ccc(Cl)cc2)[C@@H]34)cc(OC)c1OC
[1]
  IC50: > 20 µM

## O=S(=O)(c1ccc(Cl)cc1)N1C[C@H]2CCCN3CCC[C@@H]([C@H]23)[C@H]1CCCCNCc1cccc2c1OCO2
[1]
  IC50: 3.8 µM
